We go through 25 compounds from ChEMBL document CHEMBL1151751, “Bisphosphonate inhibition of a Plasmodium farnesyl diphosphate synthase and a general method for predicting cell-based activity from enzyme data” (J Med Chem, 2008).

A short description of test [1]: Inhibition of Plasmodium vivax FPPS expressed in Escherichia coli BL21 by spectrophotometric assay. A digest of the protocol: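 Recombinant enzyme from lysed cells (lysozyme, nuclease, protease inhibitors), purified on Ni-NTA resin. The GPP + IPP condensation was followed at room temperature by a continuous spectrophotometric phosphate-release assay in 25 mM Hepes, 2.5 mM MgCl₂, pH 7.4. Inhibitors were preincubated with enzyme for 30 min at room temperature. IC50 was obtained by fitting the dose–response curve.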

For a further test, the system named is Plasmodium falciparum. As to the kind of experiment: Growth inhibition of Plasmodium falciparum. Type of test: functional, organism-based.
Another test deals with Plasmodium berghei. The experiment in a line: Antiparasitic activity against Plasmodium berghei ANKA infected BALB/c mice (Mus musculus) as reduced parasitaemia. Type of test: functional. Details: scale not given: the % may be the effect or the level left.

A word on the pIC50: it is the negative decadic logarithm of the IC50, by convention in mol/L. Consider `O=P(O)(O)C(Nc1nccs1)P(=O)(O)O`, for which the values for the IC50 (in test [1]; in the test with Plasmodium falciparum (read-out: IC50); in the test with Plasmodium falciparum (read-out: pIC50 (converted))) were 710 nM, 120 µM and 126 µM, respectively. In test [1], this compound registered a negative-log IC50 (pIC50) of 6.1.

Consider `Cc1cccc(CC(O)(P(=O)(O)O)P(=O)(O)O)c1`, for which the IC50 in test [1] was 2300 nM; with Plasmodium falciparum (read-out: IC50), 23 µM; with Plasmodium falciparum (read-out: pIC50 (converted)) it was 25.1 µM. In test [1], the pIC50 was determined as 5.6.

As for `O=P(O)(O)C(O)(Cc1cccc(Cl)c1)P(=O)(O)O`, the IC50 in test [1] is 630 nM; with Plasmodium falciparum (read-out: IC50), 4.3 µM; with Plasmodium falciparum (read-out: pIC50 (converted)), 3.98 µM. Also, the pIC50 in test [1] stood at 6.2.

Take `O=P(O)(O)C(O)(Cc1cccc(C(F)(F)F)c1)P(=O)(O)O`: the IC50 in test [1] is 680 nM; in the test on Plasmodium falciparum (read-out: IC50) it was 3.8 µM; in the test with Plasmodium falciparum (read-out: pIC50 (converted)) it was 3.98 µM. This compound also displayed a negative-log IC50 (pIC50) in test [1] of 6.2.

Take `O=P(O)(O)C(O)(Cc1cccc(F)c1)P(=O)(O)O`: the figures for the IC50 (in test [1]; in the test with Plasmodium falciparum (read-out: IC50); with Plasmodium falciparum (read-out: pIC50 (converted))) were 630 nM, 6.4 µM and 6.31 µM, respectively. The compound also yielded a pIC50 in test [1] of 6.2.

With `Cc1ccc(C)c(COc2ccc(C)nc2NC(P(=O)(O)O)P(=O)(O)O)c1`, the IC50 in test [1] is 98000 nM; with Plasmodium falciparum (read-out: IC50), 200 µM; with Plasmodium falciparum (read-out: pIC50 (converted)) it was 200 µM. The same compound came in with a pIC50 in test [1] of 4.

Regarding `O=P(O)(O)C(CNc1ccccn1)P(=O)(O)O`, the values for the IC50 (in test [1]; in the test on Plasmodium falciparum (read-out: IC50); in the test with Plasmodium falciparum (read-out: pIC50 (converted))) were 820 nM, 28 µM and 25.1 µM, respectively. For the same compound, in test [1], the pIC50 amounted to 6.1.

Consider `CN(CCc1ccccc1)CCC(O)(P(=O)(O)O)P(=O)(O)O`, for which the values for the IC50 (in test [1]; in the test with Plasmodium falciparum (read-out: pIC50 (converted))) were 400 nM and 31.6 µM, respectively. For the same compound, the pIC50 in test [1] was found to be 6.4.

Regarding `O=P(O)(O)C(O)(Cc1cccc(Br)c1)P(=O)(O)O`, the figures for the IC50 (in test [1]; with Plasmodium falciparum (read-out: IC50); with Plasmodium falciparum (read-out: pIC50 (converted))) were 880 nM, 22 µM and 20 µM, respectively. Besides, the pIC50 in test [1] is 6.1.

Consider `CN(Cc1ccccc1)C(P(=O)(O)O)P(=O)(O)O`, for which the IC50 was 870 nM in test [1], 180 µM in the test on Plasmodium falciparum (read-out: IC50) and 200 µM in the test with Plasmodium falciparum (read-out: pIC50 (converted)). In test [1], this compound had a pIC50 of 6.1.

Regarding `O=P(O)(O)C(O)(Cc1ccccn1)P(=O)(O)O`, the IC50 in test [1] is 900 nM; with Plasmodium falciparum (read-out: IC50), 220 µM; in the test with Plasmodium falciparum (read-out: pIC50 (converted)) it was 200 µM. The pIC50 in test [1] amounted to 6.

As for `CCCC(O)(P(=O)(O)O)P(=O)(O)O`, the values for the IC50 (in test [1]; with Plasmodium falciparum (read-out: pIC50 (converted))) were 780 nM and 126 µM, respectively. In addition, in test [1], the pIC50 was found to be 6.1.

For the compound `CCCCCCCCCC(O)(P(=O)(O)O)P(=O)(O)O`, in test [1], the IC50 turned out to be 710 nM and the pIC50 is given as 6.1. Further, the Activity in the test on Plasmodium berghei is 80%.

In test [1], `CN(CCCc1ccccc1)CCC(O)(P(=O)(O)O)P(=O)(O)O` displayed an IC50 of 450 nM and a pIC50 of 6.3. Also, in the test with Plasmodium falciparum (read-out: pIC50 (converted)), the IC50 was 25.1 µM.

With `O=P(O)(O)C(Nc1ccc(Cl)cn1)P(=O)(O)O`, in the test on Plasmodium falciparum (read-out: pIC50 (converted)), the IC50 is 10 µM.

With `CCCCCCC(O)(P(=O)(O)O)P(=O)(O)O`, the IC50 was 630 nM in test [1], 1.4 µM in the test on Plasmodium falciparum (read-out: IC50) and 1.26 µM in the test on Plasmodium falciparum (read-out: pIC50 (converted)). This compound also yielded a pIC50 in test [1] of 6.2.

Consider `O=P(O)(O)C(O)(CSc1ccncc1)P(=O)(O)O`, for which, in test [1], the IC50 came out at 1200 nM and the negative logarithm of the IC50 (pIC50) is 5.9.

In test [1], `CCCCCCCCCCCCCC(O)(P(=O)(O)O)P(=O)(O)O` gave an IC50 of 4100 nM and a pIC50 of 5.4. For the same compound, the IC50 in the test on Plasmodium falciparum (read-out: pIC50 (converted)) is 2 µM.

As to `CN(CCCCc1ccccc1)CCC(O)(P(=O)(O)O)P(=O)(O)O`, in the test with Plasmodium falciparum (read-out: pIC50 (converted)), the IC50 was 3.16 µM.

For `O=P(O)(O)C(O)(Cc1ccccc1)P(=O)(O)O`, the IC50 with Plasmodium falciparum (read-out: IC50) was 11 µM; with Plasmodium falciparum (read-out: pIC50 (converted)) it was 10 µM.

As for `O=P([O-])(O)C(O)(CC1=[n+]2ccccc2=NC1)P(=O)(O)O` (stereo not given), the IC50 was 90 µM with Plasmodium falciparum (read-out: IC50) and 100 µM with Plasmodium falciparum (read-out: pIC50 (converted)).

Take `CCCCCCCCCNC(P(=O)(O)O)P(=O)(O)O` [(NONYLAMINO)METHYLENEDIPHOSPHONIC ACID]: in test [1], the IC50 was found to be 5200 nM and the pIC50 is 5.3. Moreover, in the test on Plasmodium falciparum (read-out: pIC50 (converted)), the IC50 is 100 µM. This compound also came in with an Activity in the test on Plasmodium berghei of 80%.

For the compound `CCCCCCCCNC(P(=O)(O)O)P(=O)(O)O` [(OCTYLAMINO)METHYLENEDIPHOSPHONIC ACID], the IC50 in test [1] is 490 nM; in the test on Plasmodium falciparum (read-out: IC50), 12 µM; in the test with Plasmodium falciparum (read-out: pIC50 (converted)) it was 12.6 µM. In test [1], this compound returned a negative-log IC50 (pIC50) of 6.3.

As for `CCCCCN(C)CCC(O)(P(=O)(O)O)P(=O)(O)O` [IBANDRONIC ACID], the IC50 in test [1] was 920 nM; in the test with Plasmodium falciparum (read-out: IC50) it was 74 µM; in the test on Plasmodium falciparum (read-out: pIC50 (converted)), 79.4 µM. The compound also displayed a pIC50 in test [1] of 6.

In the case of `O=P(O)(O)C(O)(Cn1ccnc1)P(=O)(O)O` [ZOLEDRONIC ACID], the IC50 with Plasmodium falciparum (read-out: pIC50 (converted)) is 158 µM.
